Measurements as given in ChEMBL document CHEMBL1134607, “Synthesis and structure-activity relationships of a new model of arylpiperazines. Study of the 5-HT(1a)/alpha(1)-adrenergic receptor affinity by classical hansch analysis, artificial neural networks, and computational simulation of ligand recognition” (J Med Chem, 2001).

How the values were obtained:
[1] = target: T1, 5-hydroxytryptamine receptor 1A (Rattus norvegicus, UniProt P19327); assay: In vitro binding affinity towards 5-hydroxytryptamine 1A receptor in rat cerebral cortex membranes; format: cell membranes, Membrane
T1 sequence (P19327 whole entry): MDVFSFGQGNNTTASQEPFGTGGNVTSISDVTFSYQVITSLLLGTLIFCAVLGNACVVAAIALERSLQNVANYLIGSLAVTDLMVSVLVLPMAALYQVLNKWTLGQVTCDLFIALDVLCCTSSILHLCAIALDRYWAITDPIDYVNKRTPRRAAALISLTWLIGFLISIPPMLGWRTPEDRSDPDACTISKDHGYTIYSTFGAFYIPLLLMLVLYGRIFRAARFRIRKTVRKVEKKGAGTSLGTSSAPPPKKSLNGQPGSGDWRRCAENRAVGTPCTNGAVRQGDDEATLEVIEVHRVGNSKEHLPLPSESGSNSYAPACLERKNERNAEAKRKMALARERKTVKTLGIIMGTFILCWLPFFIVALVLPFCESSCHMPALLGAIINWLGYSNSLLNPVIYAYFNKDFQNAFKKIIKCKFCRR
Method in brief: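 Rat cerebral cortex membranes, washed and preincubated 10 min at 37 °C. About 1 mg protein incubated 15 min at 37 °C with 0.6 nM [3H]8-OH-DPAT in 50 mM Tris-HCl pH 7.4 containing 10 nM clonidine and 30 nM prazosin. Nonspecific binding with 10 µM 5-HT. Triplicates, filtration, scintillation counting. Ki by Cheng-Prusoff from fitted IC50. Prescreen at 10^-6 M, full curves if displacement ≥55%.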

[2] = target: T2, Adrenergic receptor alpha-1 (Rattus norvegicus, UniProt P15823+P23944+P43140); assay: In vitro binding affinity towards alpha-1 adrenergic receptor in rat cerebral cortex membranes; format: cell membranes, Membrane
T2 sequence (P15823 whole entry): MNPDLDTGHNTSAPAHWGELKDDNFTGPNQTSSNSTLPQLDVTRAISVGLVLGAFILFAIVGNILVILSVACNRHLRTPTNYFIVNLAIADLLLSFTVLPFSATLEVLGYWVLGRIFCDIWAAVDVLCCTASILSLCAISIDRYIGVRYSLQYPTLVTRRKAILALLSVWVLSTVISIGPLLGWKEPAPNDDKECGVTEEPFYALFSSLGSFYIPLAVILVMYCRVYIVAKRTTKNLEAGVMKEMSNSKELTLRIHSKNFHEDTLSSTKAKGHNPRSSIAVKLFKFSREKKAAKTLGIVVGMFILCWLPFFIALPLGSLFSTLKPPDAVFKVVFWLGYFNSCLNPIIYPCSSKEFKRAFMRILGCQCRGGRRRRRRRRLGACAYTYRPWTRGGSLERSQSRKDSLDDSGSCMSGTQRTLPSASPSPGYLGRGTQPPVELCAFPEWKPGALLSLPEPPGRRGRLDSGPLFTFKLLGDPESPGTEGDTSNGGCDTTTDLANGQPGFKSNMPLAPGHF
T2 sequence (P23944 whole entry): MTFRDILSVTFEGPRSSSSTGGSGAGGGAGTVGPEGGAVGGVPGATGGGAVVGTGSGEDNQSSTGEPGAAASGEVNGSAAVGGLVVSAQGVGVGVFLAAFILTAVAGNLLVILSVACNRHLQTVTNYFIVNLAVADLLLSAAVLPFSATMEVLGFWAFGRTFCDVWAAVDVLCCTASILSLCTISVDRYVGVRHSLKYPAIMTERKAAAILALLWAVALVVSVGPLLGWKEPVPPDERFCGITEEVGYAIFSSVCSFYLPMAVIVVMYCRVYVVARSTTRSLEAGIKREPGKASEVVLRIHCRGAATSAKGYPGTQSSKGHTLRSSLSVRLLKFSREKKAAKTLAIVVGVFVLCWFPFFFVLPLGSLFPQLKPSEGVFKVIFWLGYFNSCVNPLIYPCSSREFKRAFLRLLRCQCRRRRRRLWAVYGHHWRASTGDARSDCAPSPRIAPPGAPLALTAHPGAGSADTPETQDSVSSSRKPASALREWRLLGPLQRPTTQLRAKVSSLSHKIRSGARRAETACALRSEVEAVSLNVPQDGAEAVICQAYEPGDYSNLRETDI
T2 sequence (P43140 whole entry): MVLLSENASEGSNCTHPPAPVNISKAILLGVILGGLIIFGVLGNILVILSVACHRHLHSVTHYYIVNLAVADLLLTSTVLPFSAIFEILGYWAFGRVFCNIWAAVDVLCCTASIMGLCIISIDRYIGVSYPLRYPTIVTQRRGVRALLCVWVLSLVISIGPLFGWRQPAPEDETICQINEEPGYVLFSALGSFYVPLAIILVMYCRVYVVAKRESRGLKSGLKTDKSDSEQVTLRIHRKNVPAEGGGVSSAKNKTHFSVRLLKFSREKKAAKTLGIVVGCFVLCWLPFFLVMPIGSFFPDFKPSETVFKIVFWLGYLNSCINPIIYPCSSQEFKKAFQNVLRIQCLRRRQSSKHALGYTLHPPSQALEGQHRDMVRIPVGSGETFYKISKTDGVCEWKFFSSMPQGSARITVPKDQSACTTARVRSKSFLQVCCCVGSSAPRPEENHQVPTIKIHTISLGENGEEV
Method in brief: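 Rat cerebral cortex membranes in 50 mM Tris-HCl, 10 mM MgCl2, pH 7.4. About 250 µg protein incubated 30 min at 25 °C with 0.2 nM [3H]prazosin. Nonspecific binding with 10 µM phentolamine. Triplicates, filtration, scintillation counting. Ki by Cheng-Prusoff from iteratively fitted IC50. Prescreen at 10^-6 M, dose-response curves if displacement ≥55%.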

Ki [1] [nM]	Ki [2] [nM]	SMILES
193	5425	CC(C)C(=O)Nc1cccc(N2CCN(CCCCN3C(=O)C4CCCN4C3=O)CC2)c1.Cl (configuration not stated)
12	25	COc1ccccc1N1CCN(CCCCN2CC(=O)N3CCCC3C2=O)CC1 (configuration not stated)
8.7	10.5	CCCCOc1ccccc1N1CCN(CCCCN2CC(=O)N3CCCC3C2=O)CC1 (configuration not stated)
1230	1354	CCCNC(=O)c1ccccc1N1CCN(CCCCN2CC(=O)N3CCCC3C2=O)CC1 (configuration not stated)
92	13	CCCCOc1ccccc1N1CCN(CCCN2CC(=O)N3CCCCC3C2=O)CC1 (configuration not stated)
0.6	2.4	O=C1C2CCCCN2C(=O)N1CCCCN1CCN(c2ccccc2Oc2ccccc2)CC1 (configuration not stated)
143	29	COc1ccccc1N1CCN(CCCN2CC(=O)N3CCCCC3C2=O)CC1 (configuration not stated)
–	> 1000	CCS(=O)(=O)Nc1cccc(N2CCN(CCCCN3C(=O)C4CCCN4C3=O)CC2)c1 (configuration not stated)
220	5.7	Cc1ccccc1N1CCN(CCCN2C(=O)C3CCCCN3C2=O)CC1 (configuration not stated)
808	608	CCCNC(=O)c1ccccc1N1CCN(CCCN2C(=O)C3CCCN3C2=O)CC1 (configuration not stated)
15	30	N#Cc1ccccc1N1CCN(CCCCN2CC(=O)N3CCCCC3C2=O)CC1 (configuration not stated)
266	1440	CC(C)C(=O)Nc1cccc(N2CCN(CCCN3CC(=O)N4CCCC4C3=O)CC2)c1 (configuration not stated)
776	4430	CC(C)C(=O)Nc1cccc(N2CCN(CCCN3C(=O)C4CCCCN4C3=O)CC2)c1 (configuration not stated)
48	17	Cc1ccccc1N1CCN(CCCN2CC(=O)N3CCCC3C2=O)CC1 (configuration not stated)
5.4	5.9	O=C1C2CCCCN2C(=O)N1CCCCN1CCN(c2cccc(Br)c2)CC1 (configuration not stated)
–	12	CCCOC(=O)c1ccccc1N1CCN(CCCN2CC(=O)N3CCCC3C2=O)CC1 (configuration not stated)
4610	811	CCCNC(=O)c1ccccc1N1CCN(CCCN2CC(=O)N3CCCCC3C2=O)CC1 (configuration not stated)
2.2	5	CCCCOc1ccccc1N1CCN(CCCCN2C(=O)C3CCCCN3C2=O)CC1 (configuration not stated)
4	4.9	N#Cc1ccccc1N1CCN(CCCCN2C(=O)C3CCCN3C2=O)CC1 (configuration not stated)
198	16140	CC(C)C(=O)Nc1cccc(N2CCN(CCCCN3CC(=O)N4CCCCC4C3=O)CC2)c1 (configuration not stated)
4.8	41	CCCOC(=O)c1ccccc1N1CCN(CCCCN2C(=O)C3CCCN3C2=O)CC1 (configuration not stated)

Continued, compound first:

SMILES	Ki [1] [nM]	Ki [2] [nM]
Nc1cccc(N2CCN(CCCCN3C(=O)C4CCCCN4C3=O)CC2)c1 (configuration not stated)	68	231
O=C1C2CCCCN2C(=O)CN1CCCN1CCN(c2cccc(C(F)(F)F)c2)CC1 (configuration not stated)	179	339
Cc1ccccc1N1CCN(CCCCN2C(=O)C3CCCN3C2=O)CC1 (configuration not stated)	–	7
N#Cc1ccccc1N1CCN(CCCN2C(=O)C3CCCCN3C2=O)CC1 (configuration not stated)	65	8.2
CCCOC(=O)c1ccccc1N1CCN(CCCN2C(=O)C3CCCCN3C2=O)CC1 (configuration not stated)	46	13
Cc1ccccc1N1CCN(CCCCN2CC(=O)N3CCCCC3C2=O)CC1 (configuration not stated)	32	27
N#Cc1ccccc1N1CCN(CCCN2CC(=O)N3CCCC3C2=O)CC1 (configuration not stated)	27	17
CCCOC(=O)c1ccccc1N1CCN(CCCCN2CC(=O)N3CCCCC3C2=O)CC1 (configuration not stated)	28	392
CCCNC(=O)c1ccccc1N1CCN(CCCCN2C(=O)C3CCCCN3C2=O)CC1 (configuration not stated)	378	521
Nc1cccc(N2CCN(CCCN3C(=O)C4CCCN4C3=O)CC2)c1 (configuration not stated)	1180	393
CCCCOc1ccccc1N1CCN(CCCN2C(=O)C3CCCN3C2=O)CC1 (configuration not stated)	15	6.4
O=C1C2CCCN2C(=O)CN1CCCCN1CCN(c2cccc(C(F)(F)F)c2)CC1 (configuration not stated)	5.5	72
O=C1C2CCCN2C(=O)N1CCCN1CCN(c2cccc(Br)c2)CC1 (configuration not stated)	34	25
O=C1C2CCCCN2C(=O)N1CCCCN1CCN(c2ccccc2Br)CC1 (configuration not stated)	3.4	6.2
